Laboratory results taken from ChEMBL document CHEMBL1157658, “Structure-activity relationship of (N)-Methanocarba phosphonate analogues of 5'-AMP as cardioprotective agents acting through a cardiac P2X receptor” (J Med Chem, 2010).
The source made the active and inactive calls. The rule behind the calls is not given here.

Columns and labels:
[1] = molecular target: T1, P2Y purinoceptor 1 (Homo sapiens, UniProt P47900); experiment: Activation of human P2Y1 receptor expressed in human 1321N1 cells assessed as induction of calcium flux up to 10 uM by FLIPR assay; type: functional, cell-based
T1 sequence (P47900 whole entry): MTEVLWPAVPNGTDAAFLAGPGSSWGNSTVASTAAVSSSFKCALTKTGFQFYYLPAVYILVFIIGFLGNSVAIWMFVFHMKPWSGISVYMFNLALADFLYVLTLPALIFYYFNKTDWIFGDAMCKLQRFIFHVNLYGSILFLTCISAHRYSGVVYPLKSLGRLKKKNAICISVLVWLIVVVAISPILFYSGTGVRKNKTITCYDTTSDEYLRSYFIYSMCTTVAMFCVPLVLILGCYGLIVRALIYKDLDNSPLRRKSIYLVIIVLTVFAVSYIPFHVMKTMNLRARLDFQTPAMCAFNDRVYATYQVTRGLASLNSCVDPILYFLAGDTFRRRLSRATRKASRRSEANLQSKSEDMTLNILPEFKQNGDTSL
How it was run: (§1)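 1321N1 human astrocytoma cells stably expressing hP2Y1, grown overnight at 37 °C, 5% CO2 (to ~80% confluency), loaded with calcium-4 dye plus probenecid (no wash), 1 h at rt. Compounds diluted in Hank's buffer pH 7.2, tested up to 10 μM; FLIPR-Tetra at rt, ex 485/em 525 nm, duplicates. Response is peak fluorescence minus pre-exposure basal.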

[2] = tested on: Mus musculus; experiment: Cardioprotective effect in calsequestrin transgenic mouse model of severe cardiomyopathy and heart failure assessed as improvement of echocardiography-derived fractional shortening at 3.3 uM, sc administered per day via minipump measured after 28 days by transthoracic echocardiographic analysis; type: functional
How it was run: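 CSQ-overexpressing transgenic mice (lethal heart failure near 3 months); analogue dissolved at 3.3 μM in sterile saline/PBS pH 7.4 (200 μL pump load), sterile-filtered, infused subcutaneously by mini-osmotic pump at 6 μL/day for 28 days; vehicle-infused CSQ controls. Under 1% isoflurane, M-mode echocardiography gave LVEDD, LVESD and FS ((LVEDD-LVESD)/LVEDD), averaged over >3 cardiac cycles; one-way ANOVA with post-test.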

[3] = molecular target: T1, P2Y purinoceptor 1; experiment: Activation of human P2Y1 receptor expressed in human 1321N1 cells assessed as induction of calcium flux by FLIPR assay; type: functional, cell-based
[4] = molecular target: T1, P2Y purinoceptor 1; experiment: Activation of human P2Y1 receptor expressed in human 1321N1 cells assessed as induction of calcium flux by FLIPR assay relative to 2-MeSADP; type: functional, cell-based; how it was run: as §1
[5] = molecular target: T1, P2Y purinoceptor 1; experiment: Agonist activity at human P2Y1 receptor expressed in human 1321N1 cells by PLC assay; type: functional, cell-based
[6] = tested on: Mus musculus; experiment: Cardioprotective effect in calsequestrin transgenic mouse model of heart failure assessed as increased shortening of heart septum and left ventricular free wall at 3.3 uM, sc administered per day via minipump measured after 28 days by transthoracic echocardiographic analysis; type: functional, organism-based
How it was run: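 Calsequestrin-overexpressing transgenic mice (hypertrophy, lethal heart failure near 3 months). Compound at 3.3 μM in sterile saline/PBS pH 7.4, filter-sterilized, infused subcutaneously via osmotic minipump at 6 μL/day for 28 days; saline-infused controls. Under 1% isoflurane, M-mode echocardiography gave LVEDD, LVESD and FS = (LVEDD−LVESD)/LVEDD, averaged over >3 cardiac cycles; mean ± SE, one-way ANOVA with post-test.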

[7] = tested on: 1321-N1; experiment: Induction of calcium flux in human 1321N1 cells at 10 uM by FLIPR assay; type: functional, cell-based

Row | SMILES | Activity [1] | Activity [2] [%] | other results
1 | Nc1nc(Cl)nc2c1ncn2[C@H]1[C@H](O)[C@H](O)[C@@]2(CCP(=O)(O)O)C[C@H]12 | inactive | 19.26 | –
2 | Nc1nc(Cl)nc2c1ncn2[C@H]1[C@H](O)[C@H](O)[C@@]2(COP(=O)(O)O)C[C@H]12 | – | 15.47 | EC50 [3]: 722 nM; %max [4]: 80%; EC50 [5]: 1890 nM
3 | Nc1nc(Cl)nc2c1ncn2[C@H]1[C@H](O)[C@H](O)[C@@]2(CP(=O)(O)O)C[C@H]12 | inactive | 20.25 | Activity [6]: Active
4 | CP(=O)(O)C[C@]12C[C@@H]1[C@@H](n1cnc3c(N)nc(Cl)nc31)[C@H](O)[C@@H]2O | inactive | 15 | –
5 | Nc1ncnc2c1ncn2[C@H]1[C@H](O)[C@H](O)[C@@]2(/C=C/P(=O)(O)O)C[C@H]12 | inactive | 13.88 | –
6 | CSc1nc(N)c2ncn([C@@H]3O[C@H](COP(=O)(O)OP(=O)(O)O)[C@@H](O)[C@H]3O)c2n1 | – | – | Activity [7]: inactive
7 | Nc1nc(Cl)nc2c1ncn2[C@H]1[C@H](O)[C@H](O)[C@@]2(/C=C/P(=O)(O)O)C[C@H]12 | inactive | 12.12 | –
8 | Nc1ncnc2c1ncn2[C@H]1[C@H](O)[C@H](O)[C@@]2(CCP(=O)(O)O)C[C@H]12 | inactive | 11.15 | –
9 | Nc1ncnc2c1ncn2[C@H]1[C@H](O)[C@H](O)[C@@]2(CP(=O)(O)O)C[C@H]12 | inactive | 16.23 | –
